UPR CHOP act = apoptotic UPR (CHOP) activation; CHO-CHOP luciferase reporter, luminescence; percent of tunicamycin response over DMSO baseline; AID 449763; activation, % at 10 µM; hit rate 0.34% among 330,000;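 active = at 10 µM dose, activation of 40% or more, normalized to positive control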;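 note: 100% = tunicamycin at 10 µg/mL and 0% = DMSO alone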
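Assay system: CHO-CHOP cells, stable luciferase reporter of PERK-eIF2a-CHOP signalling / Buffer or medium: F12 plus 10% serum / Compound dosing: one dose, 10 µM in 0.5% DMSO / Times: 6 h compound treatment, 37 °C / Technique: luciferase luminescence / Read-out: % reporter activation, DMSO baseline versus tunicamycin full activation / Benchmarks: tunicamycin and DMSO controls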
CHOP inh = CHOP inhibition in unfolded protein response; inhibition, % at 10 µM; hit rate 3.8% among 220,000; CHO-K1 CHOP-promoter luciferase, tunicamycin-induced, 15-18 h;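 active = compounds that reduced the stress-induced luciferase reporter signal by more than about 70% of percent inhibition, limit read from the data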;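 note: 0% = tunicamycin plus vehicle and 100% = wells without tunicamycin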
aDG glyco act = alpha-DG glycosylation activation. activation, % at 10 µM. Pro5-aDG cells, alpha-DG glycosylation AlphaScreen (IIH6); 0% Pro5, 100% B10-LARGE cell signal. hit rate 0.22% among 360,000;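 active = activation of at least 8% versus controls, or a plate z-score of at least 8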;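 note: Pro5 are CHO cells carrying HIG-tagged alpha-DG that lacks glycosylation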
MPTP inh = blocks calcium-induced mitochondrial swelling. isolated mouse mitochondria, Ca2+ swelling absorbance, 30 min. inhibition, % at 10 µM. hit rate 1.4% among 360,000. AID 602449;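 active = inhibition of 50% or more, scaled per plate between neutral and stimulator controls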;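 note: 0% = DMSO wells given calcium and 100% = 1 mM EGTA wells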
NR3A LBD binder = NR3A (human) ligand-binding domain modulation; NR3A LBD differential scanning fluorimetry, Tm shift; 0% = protein alone, 100% = glycine-bound protein; Tm shift relative to glycine control, % at 25 µM; hit rate 2.5% among 340,000; AID 1259313;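 active = melting temperature shift of at least 10% of the positive control shift, at one fixed dose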
XBP1 UPR activ = activators of adaptive arm of unfolded protein response (XBP1); CHO-XBP1 luciferase reporter, IRE1-XBP1 UPR activation, luminescence; percent of tunicamycin response, DMSO as zero; activation, % at 20 µM; hit rate 0.33% among 330,000; AID 463104;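 active = versus positive control, 20 µM dose yields 30% or more activation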;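 note: 100% = tunicamycin at 10 µg/mL and 0% = DMSO only wells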
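Material – CHO cell line with stable XBP1 luciferase reporter · Buffer or medium – F12 plus 10% FBS · Compound – single point, 20 µM final compound, 1% DMSO · Schedule – 16-18 h cell attachment at 37 °C, then 6 h compound exposure · Signal – Steady-Glo luminescence read · Benchmarks – high control tunicamycin 10 µg/mL final, low control DMSO vehicle only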
* marks the source's active call; other numbers are inactive results; x = no result given. This is a sample that favours compounds with a hit; in the whole collection about 5.6% have one here.

SMILES | UPR CHOP act | CHOP inh | aDG glyco act | MPTP inh | NR3A LBD binder | XBP1 UPR activ
CC1CCN(S(=O)(=O)c2ccc(NC(=O)Cc3ccccc3)cc2)CC1 | -1 | 85* | 0 | 18 | -2 | 0
Cc1cc(NCc2ccccc2)nc(-c2ccccc2O)n1 | 7 | 79* | 1 | 32 | 1 | 0
CN1C(=O)c2cccc3c(S(=O)(=O)NCCc4ccccc4)ccc1c23 | 3 | x | 0 | 0 | 16* | -4
CC(=O)c1sc(NC(=O)c2ccc(Cl)cc2)nc1C | 11 | -13 | 0 | 1 | 0 | 5
COc1ccccc1NC(=O)C/C(C)=N/NC(=O)C12CC3CC(CC(C3)C1)C2 | -1 | 1 | -1 | 0 | 0 | -3
COc1ccc(-c2cc3nc(C)n(N)c(=O)c3s2)cc1 | -10 | 102* | 0 | 2 | -1 | -10
c1ccc2c(c1)CCN(c1nc(CN3CCOCC3)nc3sc4c(c13)CCCC4)C2 | 1 | 85* | 0 | 4 | 0 | -2
Oc1ccc(C[C@@H]2CNCCN2CC2CCCCC2)cc1 | -1 | x | 1 | 3 | -1 | 1
Cc1ccccc1NC(=O)C(=O)N/N=C/c1cccc(Br)c1 | 0 | -11 | 0 | 2 | 34* | 1
CCOc1ccc2nc(N/C(N)=N/C(=S)Nc3cccc(C)c3)nc(C)c2c1 | 1 | 37 | 1 | 1 | 23* | 3
CSc1nsc(/C=C/Nc2ccc(C)cc2)c1C#N | 0 | -1 | 0 | 1 | 0 | 1
Cc1cc(OC(=O)c2cccs2)ccc1C(C)C | 4 | 87* | 0 | -1 | 3 | 2
CCOC(=O)C1=C(C)NC(C)=C(C(=O)OCC)C1C(=O)OCC(=O)NCc1ccccc1OC | -1 | x | 0 | -1 | 1 | -2
CC(C)(C)c1ccc(C(=O)Nc2nnc(Cc3c[nH]c4ccccc34)s2)cc1 | 3 | 75* | 0 | 8 | 26* | 0
Oc1ccc2ccccc2c1CNc1ccc(Br)cc1 | 1 | x | x | x | 15* | 2
COc1ccccc1-c1nc2s/c(=C\c3cccs3)c(=O)n2n1 | -1 | 83* | 0 | -2 | 5 | -1
CN(C)c1ccc(-c2sc(Nc3ccccc3)n[n+]2-c2ccc(F)cc2)cc1 | -1 | x | 0 | 20 | -3 | -1
CN1CCN(C(=S)Nc2ccc(Cl)c(Cl)c2)CC1 | 0 | -16 | 0 | -1 | 13* | 1
Cc1nn(-c2ccc(F)cc2)c(Cl)c1/C=N/NC(=O)c1cccs1 | 5 | 93* | 0 | 1 | -5 | 3
O=c1cc(-c2ccccc2)nc2cc(-c3ccco3)[nH]n12 | 2 | -14 | 0 | 0 | 10* | 4
Cc1nnc(SCC(=O)N2CCC(Cc3ccccc3)CC2)n(N)c1=O | -4 | 29 | 0 | 2 | 11* | -3
O=C(Nc1ccccc1C(=O)Nc1nnc(C(F)(F)F)s1)c1ccccc1Cl | 7 | 74* | 0 | 27 | 18* | -1
CCN(CC(=O)Nc1c(F)cccc1F)C(=O)CSC(=S)N1CCCC1 | 1 | x | 0 | -3 | -3 | -3
CCS(=O)(=O)c1nc(S(=O)(=O)c2ccc(C)cc2)c(N2CCC3(CC2)OCCO3)s1 | -2 | x | 0 | -1 | 0 | -4
CC(=O)Nc1ccc(OS(=O)(=O)c2ccc(C)cc2C)cc1 | -1 | -6 | 0 | -1 | 16* | 1
SMILES | UPR CHOP act | CHOP inh | aDG glyco act | MPTP inh | NR3A LBD binder | XBP1 UPR activ
C[C@@H]1CN([C@H](C)CO)C(=O)c2cccc(NC(=O)Nc3ccc(F)cc3)c2O[C@H]1CN(C)C(=O)Nc1ccc(C(F)(F)F)cc1 | 6 | x | 0 | 0 | 15* | -2
CCOC(=O)c1ccc(CNCc2ccc(Br)cc2)cc1 | 0 | 51 | 0 | 0 | -5 | -2
CNc1oc(-c2cccc3ccccc23)nc1C#N | 4 | 41 | 0 | x | 1 | 9
COc1ccc(/C=C/c2nc(-c3ccccc3O)n[nH]2)cc1OC | 7 | -21 | 0 | 12 | 27* | 2
N#Cc1c(-c2ccco2)nc(SCc2ccc(F)cc2)[nH]c1=O | 0 | 48 | 0 | 26 | -30 | 0
Cc1ccc2nc(-c3ccccc3)cc(C(=O)Nc3cccnc3)c2c1 | -1 | x | 0 | 0 | -5 | 0
Cc1ccc(-c2csc(NC(=O)c3cccc([N+](=O)[O-])c3)n2)cc1 | 2 | 23 | 0 | 5 | 25* | -1
CCc1ccc(OCC(=O)N(CC)CC)cc1 | 5 | -11 | 0 | 0 | 0 | -2
COc1ccccc1N(CC(=O)N/N=C/c1ccc(C(=O)O)cc1)S(=O)(=O)c1ccc(C)cc1 | 0 | 4 | 0 | 2 | 0 | -3
Cc1cc(C)c(C#N)c(SCC(=O)OC2CCCCC2)n1 | 0 | 77* | 0 | 0 | 0 | 0
CC(=O)c1ccc(Oc2ccc(C(C)=O)cc2)cc1 | 3 | 24 | 0 | -1 | -2 | 0
Nc1nc(N)c(C=Nc2ccc(Br)cc2)c(Nc2ccc(Br)cc2)n1 | 0 | 21 | 0 | 2 | 51* | 7
COc1cccc(CNC(=O)CCCc2cn(C)c3ccccc23)c1 | 2 | x | 0 | 2 | 3 | 0
CC(C)(C)n1nnnc1C(c1ccccc1)N1CCN(c2ncccn2)CC1 (stereo not given) | x | x | 0 | 0 | x | x
C(=N\N(c1ccccc1)c1ccccc1)/c1ccc2c(c1)OCO2 | -2 | 15 | 0 | 4 | -2 | -2
CC(C)N1CCc2c(sc(NC(=O)c3cc4cc([N+](=O)[O-])ccc4s3)c2C(N)=O)C1 | 3 | 78* | 4 | 1 | 10* | 2
COc1ccc(N=C2NC(=O)/C(=C/C=C/c3ccccc3)S2)cc1 | -1 | 77* | 0 | 0 | 14* | 0
CNc1ccc(/C=C\CCCO)cn1 | x | x | 0 | 0 | x | x
O=S(=O)(NCc1ccc(F)cc1)c1ccc(-n2cnnn2)cc1 | 1 | x | 0 | 2 | 2 | -6
CCN(CC)CCNC(=O)Cn1nc(-c2ccc(C)cc2)ccc1=O | -2 | 86* | 0 | -1 | -18 | 2
Cc1cc(C(C)(C)C)oc1C(=O)NCCCNC(=O)c1oc(C(C)(C)C)cc1C | -4 | 96* | 0 | 2 | 6 | -2
Cc1ccc(NC(=S)NCC23C=CC(O2)C2C(=O)N(c4ccc(C)cc4)C(=O)C23)cc1 (stereo not given) | 3 | 19 | 0 | 2 | 1 | -5
Cc1nnc(SCC(=O)Nc2ccc([N+](=O)[O-])cc2)n1CC1CCCO1 (stereo not given) | -1 | x | 0 | -2 | -1 | 0

From PubChem BioAssay
